Experimental data from ChEMBL document CHEMBL2021818, “Novel desosamine-modified 14- and 15-membered macrolides without antibacterial activity” (2012).
In brackets after ≈: the same amount, converted by molar mass.

Assays:
Type in all cases: functional
Staphylococcus aureus = assay: Antibacterial activity against Staphylococcus aureus ATCC 13709 after 24 hrs at 37 degC by CLSI protocol based microdilution method; conditions: ATCC 13709, 24 h
Procedure, shortened: (§1)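 Macrolide-susceptible strains, broth microdilution MIC per CLSI. Media: Mueller–Hinton broth (MHB) for S. aureus and M. catarrhalis, MHB plus 5% horse serum for streptococci, Haemophilus test medium for H. influenzae. Compounds dissolved in DMF (5 mg/mL stock) and serially twofold diluted in medium over 64 to 0.125 µg/mL. MIC read after 24 h incubation at 37 °C.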

Streptococcus pneumoniae = assay: Antibacterial activity against Streptococcus pneumoniae ATCC […] after 24 hrs at 37 degC by CLSI protocol based microdilution method; procedure, shortened: as §1
Streptococcus pyogenes = assay: Antibacterial activity against Streptococcus pyogenes ATCC 700294 after 24 hrs at 37 degC by CLSI protocol based microdilution method; conditions: ATCC 700294, 24 h; procedure, shortened: as §1
Moraxella catarrhalis = assay: Antibacterial activity against Moraxella catarrhalis ATCC 23246 after 24 hrs at 37 degC by CLSI protocol based microdilution method; conditions: ATCC 23246, 24 h; procedure, shortened: as §1
Haemophilus influenzae = assay: Antibacterial activity against Haemophilus influenzae ATCC 49247 after 24 hrs at 37 degC by CLSI protocol based microdilution method; conditions: ATCC 49247, 24 h; procedure, shortened: as §1

MIC (Staphylococcus aureus) [µg/mL] | MIC (Streptococcus pneumoniae) [µg/mL] | MIC (Streptococcus pyogenes) [µg/mL] | MIC (Moraxella catarrhalis) [µg/mL] | MIC (Haemophilus influenzae) [µg/mL] | SMILES
> 64 | > 64 | > 64 | > 64 | > 64 | CC[C@H]1OC(=O)[C@H](C)[C@@H](O[C@H]2C[C@@](C)(OC)[C@@H](O)[C@H](C)O2)[C@H](C)[C@@H](O[C@@H]2O[C@H](C)C[C@H]3[C@H]2OC(=O)N3CC)[C@](C)(OC)C[C@@H](C)C(=O)[C@H](C)[C@@H](O)[C@]1(C)O
> 64 | > 64 | > 64 | > 64 | > 64 | CC[C@H]1OC(=O)[C@H](C)[C@@H](O[C@H]2C[C@@](C)(OC)[C@@H](O)[C@H](C)O2)[C@H](C)[C@@H](O[C@@H]2O[C@H](C)C[C@H](N)[C@H]2O)[C@](C)(OC)C[C@@H](C)C(=O)N[C@H](C)[C@@H](O)[C@]1(C)O
> 64 | > 64 | > 64 | > 64 | > 64 | CC[C@H]1OC(=O)[C@H](C)[C@@H](O[C@H]2C[C@@](C)(OC)[C@@H](O)[C@H](C)O2)[C@H](C)[C@@H](O[C@@H]2O[C@H](C)C[C@H]3[C@H]2OC(=O)N3C)[C@](C)(OC)C[C@@H](C)C(=O)[C@H](C)[C@@H](O)[C@]1(C)O
> 64 | > 64 | > 64 | > 64 | > 64 | CC[C@H]1OC(=O)[C@H](C)[C@@H](O[C@H]2C[C@@](C)(OC)[C@@H](O)[C@H](C)O2)[C@H](C)[C@@H](O[C@@H]2O[C@H](C)C[C@H]3[C@H]2OC(=O)N3C)[C@](C)(OC)C[C@@H](C)C(=O)N[C@H](C)[C@@H](O)[C@]1(C)O
16 (≈ 21.8 µM) | 2 (≈ 2.72 µM) | 2 (≈ 2.72 µM) | 2 (≈ 2.72 µM) | > 64 | CC[C@H]1OC(=O)[C@H](C)[C@@H](O[C@H]2C[C@@](C)(OC)[C@@H](O)[C@H](C)O2)[C@H](C)[C@@H](O[C@@H]2O[C@H](C)C[C@H](NC)[C@H]2O)[C@](C)(O)C[C@@H](C)CN(C)[C@H](C)[C@@H](O)[C@]1(C)O
> 64 | > 64 | > 64 | > 64 | > 64 | CC[C@H]1OC(=O)[C@H](C)[C@@H](O[C@H]2C[C@@](C)(OC)[C@@H](O)[C@H](C)O2)[C@H](C)[C@@H](O[C@@H]2O[C@H](C)C[C@H]3[C@H]2OC(=O)N3Cc2ccccc2)[C@](C)(OC)C[C@@H](C)C(=O)[C@H](C)[C@@H](O)[C@]1(C)O
> 64 | > 64 | > 64 | > 64 | > 64 | CC[C@H]1OC(=O)[C@H](C)[C@@H](O[C@H]2C[C@@](C)(OC)[C@@H](O)[C@H](C)O2)[C@H](C)[C@@H](O[C@@H]2O[C@H](C)C[C@H]3[C@H]2OC(=O)N3CC)[C@](C)(O)C[C@@H](C)CN(C)[C@H](C)[C@@H](O)[C@]1(C)O
> 64 | 2 (≈ 2.78 µM) | 2 (≈ 2.78 µM) | 16 (≈ 22.2 µM) | > 64 | CC[C@H]1OC(=O)[C@H](C)[C@@H](O[C@H]2C[C@@](C)(OC)[C@@H](O)[C@H](C)O2)[C@H](C)[C@@H](O[C@@H]2O[C@H](C)C[C@H](N)[C@H]2O)[C@](C)(OC)C[C@@H](C)C(=O)[C@H](C)[C@@H](O)[C@]1(C)O
> 64 | > 64 | > 64 | > 64 | > 64 | CC[C@H]1OC(=O)[C@H](C)[C@@H](O[C@H]2C[C@@](C)(OC)[C@@H](O)[C@H](C)O2)[C@H](C)[C@@H](O[C@@H]2O[C@H](C)C[C@@H]3NC(=O)O[C@@H]23)[C@](C)(O)C[C@@H](C)CN(C)[C@H](C)[C@@H](O)[C@]1(C)O
> 64 | 4 (≈ 5.55 µM) | 32 (≈ 44.4 µM) | 8 (≈ 11.1 µM) | 64 (≈ 88.8 µM) | CC[C@H]1OC(=O)[C@H](C)[C@@H](O[C@H]2C[C@@](C)(OC)[C@@H](O)[C@H](C)O2)[C@H](C)[C@@H](O[C@@H]2O[C@H](C)C[C@H](N)[C@H]2O)[C@](C)(O)C[C@@H](C)CN(C)[C@H](C)[C@@H](O)[C@]1(C)O
> 64 | > 64 | > 64 | > 64 | > 64 | CC[C@H]1OC(=O)[C@H](C)[C@@H](O[C@H]2C[C@@](C)(OC)[C@@H](O)[C@H](C)O2)[C@H](C)[C@@H](O[C@@H]2O[C@H](C)C[C@@H]3NC(=O)O[C@@H]23)[C@](C)(OC)C[C@@H](C)C(=O)N[C@H](C)[C@@H](O)[C@]1(C)O
> 64 | > 64 | > 64 | > 64 | > 64 | CCCCCCN1C(=O)O[C@H]2[C@H](O[C@@H]3[C@@H](C)[C@H](O[C@H]4C[C@@](C)(OC)[C@@H](O)[C@H](C)O4)[C@@H](C)C(=O)O[C@H](CC)[C@@](C)(O)[C@H](O)[C@@H](C)N(C)C[C@H](C)C[C@@]3(C)O)O[C@H](C)C[C@@H]21
32 (≈ 41.9 µM) | 1 (≈ 1.31 µM) | 4 (≈ 5.24 µM) | 0.5 (≈ 0.655 µM) | 16 (≈ 21 µM) | CC[C@H]1OC(=O)[C@H](C)[C@@H](O[C@H]2C[C@@](C)(OC)[C@@H](O)[C@H](C)O2)[C@H](C)[C@@H](O[C@@H]2O[C@H](C)C[C@H](N(C)C)[C@H]2O)[C@](C)(OC)C[C@@H](C)C(=O)N[C@H](C)[C@@H](O)[C@]1(C)O
> 64 | > 64 | > 64 | > 64 | > 64 | CCCN1C(=O)O[C@H]2[C@H](O[C@@H]3[C@@H](C)[C@H](O[C@H]4C[C@@](C)(OC)[C@@H](O)[C@H](C)O4)[C@@H](C)C(=O)O[C@H](CC)[C@@](C)(O)[C@H](O)[C@@H](C)NC(=O)[C@H](C)C[C@@]3(C)OC)O[C@H](C)C[C@@H]21
> 64 | > 64 | > 64 | > 64 | > 64 | CCCN1C(=O)O[C@H]2[C@H](O[C@@H]3[C@@H](C)[C@H](O[C@H]4C[C@@](C)(OC)[C@@H](O)[C@H](C)O4)[C@@H](C)C(=O)O[C@H](CC)[C@@](C)(O)[C@H](O)[C@@H](C)C(=O)[C@H](C)C[C@@]3(C)OC)O[C@H](C)C[C@@H]21
> 64 | > 64 | > 64 | > 64 | > 64 | CC[C@H]1OC(=O)[C@H](C)[C@@H](O[C@H]2C[C@@](C)(OC)[C@@H](O)[C@H](C)O2)[C@H](C)[C@@H](O[C@@H]2O[C@H](C)C[C@H]3[C@H]2OC(=O)N3C)[C@](C)(O)C[C@@H](C)CN(C)[C@H](C)[C@@H](O)[C@]1(C)O
4 (≈ 5.45 µM) | < 0.25 | < 0.25 | 2 (≈ 2.73 µM) | > 64 | CC[C@H]1OC(=O)[C@H](C)[C@@H](O[C@H]2C[C@@](C)(OC)[C@@H](O)[C@H](C)O2)[C@H](C)[C@@H](O[C@@H]2O[C@H](C)C[C@H](NC)[C@H]2O)[C@](C)(OC)C[C@@H](C)C(=O)[C@H](C)[C@@H](O)[C@]1(C)O
> 64 | > 64 | > 64 | > 64 | > 64 | CCCN1C(=O)O[C@H]2[C@H](O[C@@H]3[C@@H](C)[C@H](O[C@H]4C[C@@](C)(OC)[C@@H](O)[C@H](C)O4)[C@@H](C)C(=O)O[C@H](CC)[C@@](C)(O)[C@H](O)[C@@H](C)N(C)C[C@H](C)C[C@@]3(C)O)O[C@H](C)C[C@@H]21
> 64 | > 64 | > 64 | > 64 | > 64 | CC[C@H]1OC(=O)[C@H](C)[C@@H](O[C@H]2C[C@@](C)(OC)[C@@H](O)[C@H](C)O2)[C@H](C)[C@@H](O[C@@H]2O[C@H](C)C[C@@H]3NC(=O)O[C@@H]23)[C@](C)(OC)C[C@@H](C)C(=O)[C@H](C)[C@@H](O)[C@]1(C)O
> 64 | > 64 | > 64 | > 64 | > 64 | CC[C@H]1OC(=O)[C@H](C)[C@@H](O[C@H]2C[C@@](C)(OC)[C@@H](O)[C@H](C)O2)[C@H](C)[C@@H](O[C@@H]2O[C@H](C)C[C@H]3[C@H]2OC(=O)N3CC)[C@](C)(OC)C[C@@H](C)C(=O)N[C@H](C)[C@@H](O)[C@]1(C)O
> 64 | 32 (≈ 42.7 µM) | 64 (≈ 85.5 µM) | 16 (≈ 21.4 µM) | > 64 | CC[C@H]1OC(=O)[C@H](C)[C@@H](O[C@H]2C[C@@](C)(OC)[C@@H](O)[C@H](C)O2)[C@H](C)[C@@H](O[C@@H]2O[C@H](C)C[C@H](NC)[C@H]2O)[C@](C)(OC)C[C@@H](C)C(=O)N[C@H](C)[C@@H](O)[C@]1(C)O

SMILES | MIC (Staphylococcus aureus) [µg/mL] | MIC (Streptococcus pneumoniae) [µg/mL] | MIC (Streptococcus pyogenes) [µg/mL] | MIC (Moraxella catarrhalis) [µg/mL] | MIC (Haemophilus influenzae) [µg/mL]
CC[C@H]1OC(=O)[C@H](C)[C@@H](O[C@H]2C[C@@](C)(OC)[C@@H](O)[C@H](C)O2)[C@H](C)[C@@H](O[C@@H]2O[C@H](C)C[C@H](N(C)C)[C@H]2O)[C@](C)(OC)C[C@@H](C)C(=O)[C@H](C)[C@@H](O)[C@]1(C)O [CLARITHROMYCIN] | 0.25 (≈ 0.334 µM) | < 0.125 | < 0.125 | < 0.125 | 8 (≈ 10.7 µM)
CC[C@H]1OC(=O)[C@H](C)[C@@H](O[C@H]2C[C@@](C)(OC)[C@@H](O)[C@H](C)O2)[C@H](C)[C@@H](O[C@@H]2O[C@H](C)C[C@H](N(C)C)[C@H]2O)[C@](C)(O)C[C@@H](C)CN(C)[C@H](C)[C@@H](O)[C@]1(C)O [AZITHROMYCIN] | 1 (≈ 1.34 µM) | < 0.125 | < 0.125 | < 0.125 | 2 (≈ 2.67 µM)
